target: human TRPV1 (Homo sapiens, UniProt Q8NER1); experiment: 45Ca2+ uptake assay, antagonism of capsaicin; type: cell-based; settings: not given
Sequence (Q8NER1 whole entry): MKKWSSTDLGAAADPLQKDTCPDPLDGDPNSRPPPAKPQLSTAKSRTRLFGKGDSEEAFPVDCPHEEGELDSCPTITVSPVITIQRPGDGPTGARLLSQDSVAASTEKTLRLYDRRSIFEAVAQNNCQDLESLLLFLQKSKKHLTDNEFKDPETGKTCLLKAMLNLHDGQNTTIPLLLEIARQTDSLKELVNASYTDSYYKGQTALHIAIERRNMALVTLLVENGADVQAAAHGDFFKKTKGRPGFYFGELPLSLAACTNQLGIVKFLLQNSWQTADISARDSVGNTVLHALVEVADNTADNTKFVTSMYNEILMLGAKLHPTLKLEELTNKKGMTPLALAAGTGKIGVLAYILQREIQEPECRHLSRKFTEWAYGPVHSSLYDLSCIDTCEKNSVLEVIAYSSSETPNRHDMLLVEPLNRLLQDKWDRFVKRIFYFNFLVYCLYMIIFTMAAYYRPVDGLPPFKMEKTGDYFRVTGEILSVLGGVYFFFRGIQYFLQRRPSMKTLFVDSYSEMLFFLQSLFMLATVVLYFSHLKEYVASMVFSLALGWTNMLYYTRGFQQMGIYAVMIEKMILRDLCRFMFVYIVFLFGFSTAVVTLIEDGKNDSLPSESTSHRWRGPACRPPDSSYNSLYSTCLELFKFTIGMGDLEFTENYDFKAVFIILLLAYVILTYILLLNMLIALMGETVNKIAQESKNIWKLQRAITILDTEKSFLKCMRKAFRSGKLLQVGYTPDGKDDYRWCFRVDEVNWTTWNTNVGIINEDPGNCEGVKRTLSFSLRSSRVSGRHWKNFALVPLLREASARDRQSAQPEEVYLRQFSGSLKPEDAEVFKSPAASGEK

Point of comparison: `CN(C)C1(Cc2ccccc2)CCN(c2cc(C(F)(F)F)ccc2CNC(=O)Nc2cccc3[nH]c(=O)ccc23)CC1` [compound 35, 1-(2-(4-Benzyl-4-(dimethylamino)piperidin-1-yl)-4-(trifluoromethyl)benzyl)-3-(2-oxo-1,2-dihydroquinolin-5-yl)urea], Ki 30.6 nM. Against it:
- CC1CCN(c2nc(C(F)(F)F)ccc2CNC(=O)[C@@H](C)c2ccc(NS(C)(=O)=O)c(F)c2)CC1 [compound 1, reference compound] — 14-fold lower, 2.22 nM
- CC(C(=O)NCc1ccc(C(F)(F)F)cc1N1CCC(Cc2ccccc2)(N(C)C)CC1)c1ccc(NS(C)(=O)=O)c(F)c1 (centres unmarked) [compound 11, N-(2-(4-Benzyl-4-(dimethylamino)piperidin-1-yl)-4-(trifluoromethyl)benzyl)-2-(3-fluoro-4-(methylsulfonamido)phenyl)propanamide] — 3.7-fold lower, 8.2 nM
- CN(C)C1(Cc2ccccc2)CCN(c2cc(C(F)(F)F)ccc2CNC(=O)Nc2ccc(CNS(C)(=O)=O)c(F)c2)CC1 [compound 15, N-(4-(3-(2-(4-Benzyl-4-(dimethylamino)piperidin-1-yl)-4-(trifluoromethyl)benzyl)-ureido)-2-fluorobenzyl)methanesulfonamide] — within 1.5-fold, 25 nM
- CN(C)C1(Cc2ccccc2)CCN(c2cc(C(F)(F)F)ccc2CNC(=O)NCc2ccc(NS(C)(=O)=O)c(F)c2)CC1 [compound 17, N-(4-((3-(2-(4-Benzyl-4-(dimethylamino)piperidin-1-yl)-4-(trifluoromethyl)benzyl)-ureido)-methyl)-2-fluorophenyl)methanesulfonamide] — 2.8-fold higher, 85.9 nM
- CN(C)C1(Cc2ccccc2)CCN(c2cc(C(F)(F)F)ccc2CNC(=O)Nc2ccc(CO)c(F)c2)CC1 [compound 23, 1-(2-(4-Benzyl-4-(dimethylamino)piperidin-1-yl)-4-(trifluoromethyl)benzyl)-3-(3-fluoro-4-(hydroxymethyl)phenyl)urea] — 2.6-fold higher, 81 nM
- CN(C)C1(Cc2ccccc2)CCN(c2cc(C(F)(F)F)ccc2CNC(=O)Nc2ccc3c(c2)OCC3)CC1 [compound 33, 1-(2-(4-Benzyl-4-(dimethylamino)piperidin-1-yl)-4-(trifluoromethyl)benzyl)-3-(2,3-dihydrobenzofuran-6-yl)urea] — within 1.5-fold, 31.3 nM
- CN(C)C1(Cc2ccccc2)CCN(c2cc(C(F)(F)F)ccc2CNC(=O)Nc2ccc3cccnc3c2)CC1 [compound 44, 1-(2-(4-Benzyl-4-(dimethylamino)piperidin-1-yl)-4-(trifluoromethyl)benzyl)-3-(quinolin-7-yl)urea] — within 1.5-fold, 42 nM
- CN(C)C1(Cc2ccccc2)CCN(c2cc(C(F)(F)F)ccc2CNC(=O)Nc2ccc3ccncc3c2)CC1 [compound 45, 1-(2-(4-Benzyl-4-(dimethylamino)piperidin-1-yl)-4-(trifluoromethyl)benzyl)-3-(isoquinolin-7-yl)urea] — 1.8-fold higher, 56.1 nM
- CN(C)C1(Cc2ccccc2)CCN(c2cc(C(F)(F)F)ccc2CNC(=O)Nc2ccc3cnccc3c2)CC1 [compound 46, 1-(2-(4-Benzyl-4-(dimethylamino)piperidin-1-yl)-4-(trifluoromethyl)benzyl)-3-(isoquinolin-6-yl)urea] — 5.1-fold higher, 156 nM
- CN(C)C1(Cc2ccccc2)CCN(c2cc(C(F)(F)F)ccc2CNC(=O)Nc2cccc3ccncc23)CC1 [compound 47, 1-(2-(4-Benzyl-4-(dimethylamino)piperidin-1-yl)-4-(trifluoromethyl)benzyl)-3-(isoquinolin-8-yl)urea] — 1.6-fold lower, 18.7 nM
- CN(C)C1(Cc2ccccc2)CCN(c2cc(C(F)(F)F)ccc2CNC(=O)Nc2cccc3cnccc23)CC1 [compound 48, 1-(2-(4-Benzyl-4-(dimethylamino)piperidin-1-yl)-4-(trifluoromethyl)benzyl)-3-(isoquinolin-5-yl)urea] — 3.5-fold lower, 8.8 nM

target: mu-opioid receptor (MOR) (Homo sapiens, UniProt P35372); experiment: MOR binding competition assay with [3H]DAMGO; settings: MOR binding Ki relative to morphine
Sequence (P35372 whole entry, species assumed): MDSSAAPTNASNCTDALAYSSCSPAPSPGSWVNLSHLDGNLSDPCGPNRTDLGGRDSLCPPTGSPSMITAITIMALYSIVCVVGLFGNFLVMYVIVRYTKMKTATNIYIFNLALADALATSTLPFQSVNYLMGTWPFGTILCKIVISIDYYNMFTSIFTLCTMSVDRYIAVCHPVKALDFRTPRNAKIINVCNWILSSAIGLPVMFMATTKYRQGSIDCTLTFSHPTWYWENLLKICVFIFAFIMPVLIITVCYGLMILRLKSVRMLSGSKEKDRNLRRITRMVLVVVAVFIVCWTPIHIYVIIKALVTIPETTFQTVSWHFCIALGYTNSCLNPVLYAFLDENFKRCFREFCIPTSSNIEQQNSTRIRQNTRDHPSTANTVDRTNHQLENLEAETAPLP

In the case of `CN(C)C1(Cc2ccccc2)CCN(c2cc(C(F)(F)F)ccc2CNC(=O)Nc2cccc3ncccc23)CC1` [compound 49, 1-(2-(4-Benzyl-4-(dimethylamino)piperidin-1-yl)-4-(trifluoromethyl)benzyl)-3-(quinolin-5-yl)urea], the “fold less potent than morphine (MOR Ki)” value is reported as 5 fold.

tested on: ICR mice; experiment: Formalin test; type: in vivo, mouse; settings: 40 mg/kg i.p., formalin assay phase 2
How it was run: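 Male ICR mice (20-25 g, groups of 6-8) were housed at 22 ± 2 °C and 50 ± 5% humidity and acclimated to the chamber for at least 5 min. Test compound was given i.p. 30 min before 20 μL of 2% formalin in 0.9% saline was injected into the dorsal right hindpaw. Licking/biting time (s) was summed per 5-min block over 30 min: early phase 0-5 min, late phase 20-30 min.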

With `CN(C)C1(Cc2ccccc2)CCN(c2cc(C(F)(F)F)ccc2CNC(=O)Nc2cccc3ncccc23)CC1` [compound 49, 1-(2-(4-Benzyl-4-(dimethylamino)piperidin-1-yl)-4-(trifluoromethyl)benzyl)-3-(quinolin-5-yl)urea] the “inhibition of pain behavior in phase 2” value was “completely”.

Reference: article PMC6815263 (European journal of medicinal chemistry, 2019)
